Assays:
[1] = tested on: Plasmodium falciparum; test: Antiplasmodial activity against liver stage Plasmodium falciparum NF54 sporozoites infected in human hepatocytes assessed as maximal parasite killing measured after 96 hrs by schizont assay relative to control; type: functional
[2] = Stability in Sprague-Dawley rat plasma assessed as compound remaining at 1000 ng/ml after 2 hrs by LC-MS analysis; type: ADME, cell-free; details: read-out: Stability
In short: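 Pooled plasma (human, 3 donors; or male Sprague Dawley rat) spiked to nominal 1000 ng/mL, with at most 0.2% DMSO and 0.4% acetonitrile final. Held at 37 °C with timed aliquots. LC-MS against matrix standards with diazepam internal standard. Percent remaining is relative to the 5 min sample.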

[3] = tested on: Plasmodium falciparum; test: Antimalarial activity against Plasmodium falciparum TM90C2b harbouring Pf-crt, Pf-mdrl,Pfd-hfr, Pf-cytbQ0 mutated loci assessed as inhibition of parasite growth incubated for […] by [3H]hypoxanthine incorporation assay based liquid scintillation counting method; type: functional, organism-based
In short: (§1)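 Drug-resistant laboratory P. falciparum strains were compared against the sensitive strain NF54. Growth inhibition was read by a modified [3H]hypoxanthine incorporation assay over 72 h. IC50 is the mean of two independent biological replicates. Chloroquine and artesunate served as controls.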

[4] = tested on: Plasmodium falciparum; test: Antimalarial activity against Plasmodium falciparum 3D70087/N9 infected in humanized NODscidlL2Rgamma null mouse model assessed as reduction in parasitemia at 50 mg/kg, po for 4 consecutive days measured after 7 days of post infection relative to control; type: functional; details: 3D70087/N9, po, 96 h, time 4 day
In short: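 P. falciparum humanized SCID mouse model. Monosodium tetrahydrate salt given orally at 50 or 100 mg/kg on 4 consecutive days, n = 2 mice per group. Parasitemia read at day 7 post infection versus untreated controls.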

[5] = Toxicity in SCID mouse infected with Plasmodium falciparum 3D70087/N9 at 50 to 100 mg/kg, po for 4 consecutive days measured after 7 days of post infection; type: organism-based; details: in vivo, 96 h, dose 50-100 mg/kg, time 4 day
[6] = Intrinsic clearance in rat hepatocytes measured per 10^6 cells at 0.25 uM by LC-MS analysis; type: ADME, cell-based, Hepatocyte; details: read-out: CLH
In short: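 Compound at 0.25 μM incubated with cryopreserved human or rat hepatocytes (1×10^6 cells/mL) in Krebs–Henseleit buffer at 37 °C. Quenched with acetonitrile containing diazepam. LC-MS quantitation. CLint from the first-order degradation rate constant.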

[7] = tested on: Plasmodium falciparum; test: Antimalarial activity against Plasmodium falciparum Cam3.1 harbouring Pf-crt, Pf-mdrl,Pf-dhfr, Pf-dhps, pf-kelch13 mutated loci assessed as inhibition of parasite growth incubated for […] by [3H]hypoxanthine incorporation assay based liquid scintillation counting method; type: functional, organism-based; in short: as §1
[8] = Cytotoxicity against human HEK293 cells assessed as cell viability incubated for 72 hrs by Alamar blue assay; type: cell-based
In short: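 HEK293 cells handled with the same incubation, compound addition and timing as the 72 h parasite assay. Alamar Blue, diluted in growth medium, was incubated 4 h at 37 °C/5% CO2, then 20 h at room temperature before plate read.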

[9] = tested on: Plasmodium falciparum; test: Antimalarial activity against wild type Plasmodium falciparum Dd2 assessed as inhibition of parasite growth incubated for […] by [3H]hypoxanthine incorporation assay based liquid scintillation counting method; type: functional, organism-based
In short: (§2)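 Genetically engineered P. falciparum lines carried mutations introduced into the Dd2 wild-type strain, which was tested alongside them. Growth inhibition was read by [3H]hypoxanthine incorporation over 72 h. IC50 is the mean of two independent biological replicates. Chloroquine and artesunate served as controls.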

[10] = Apparent permeability of the compound from apical to basolateral side in human Caco-2 cells at 20 uM measured after 120 mins by LC-MS analysis; type: ADME, cell-based
In short: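 Caco-2 monolayers, apical-to-basolateral direction, in pH 7.4 HBSS with 20 mM HEPES on both sides. Donor at nominal 20 μM, 0.1% DMSO final. Flux followed over 120 min. Quantified by LC-MS with mass balance to derive Papp.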

[11] = tested on: Plasmodium falciparum; test: Antiplasmodial activity against liver stage Plasmodium falciparum NF54 sporozoites infected in human hepatocytes assessed as parasite killing measured after 96 hrs by schizont assay; type: functional, organism-based; details: NF54, 96 h
[12] = tested on: Plasmodium falciparum; test: Antimalarial activity against Plasmodium falciparum NF54 assessed as inhibition of parasite growth incubated for 72 hrs by [3H]hypoxanthine incorporation assay based liquid scintillation counting method
[13] = tested on: Plasmodium falciparum; test: Antimalarial activity against Plasmodium falciparum Dd2 […] mutant harbouring Pf-car1 assessed as inhibition of parasite growth incubated for […] by [3H]hypoxanthine incorporation assay based liquid scintillation counting method; type: functional, organism-based; in short: as §2
[14] = tested on: Plasmodium falciparum; test: Antimalarial activity against Plasmodium falciparum Dd2 ELQ-300 mutant harbouring Pf-cytB assessed as inhibition of parasite growth incubated for […] by [3H]hypoxanthine incorporation assay based liquid scintillation counting method; type: functional, organism-based; in short: as §2
[15] = biological target: CYP2C9 (Homo sapiens, UniProt P11712); test: Inhibition of CYP2C9 (unknown origin) at 10 uM by UPLC-MS analysis relative to control; type: ADME
CYP2C9, sequence (P11712 whole entry): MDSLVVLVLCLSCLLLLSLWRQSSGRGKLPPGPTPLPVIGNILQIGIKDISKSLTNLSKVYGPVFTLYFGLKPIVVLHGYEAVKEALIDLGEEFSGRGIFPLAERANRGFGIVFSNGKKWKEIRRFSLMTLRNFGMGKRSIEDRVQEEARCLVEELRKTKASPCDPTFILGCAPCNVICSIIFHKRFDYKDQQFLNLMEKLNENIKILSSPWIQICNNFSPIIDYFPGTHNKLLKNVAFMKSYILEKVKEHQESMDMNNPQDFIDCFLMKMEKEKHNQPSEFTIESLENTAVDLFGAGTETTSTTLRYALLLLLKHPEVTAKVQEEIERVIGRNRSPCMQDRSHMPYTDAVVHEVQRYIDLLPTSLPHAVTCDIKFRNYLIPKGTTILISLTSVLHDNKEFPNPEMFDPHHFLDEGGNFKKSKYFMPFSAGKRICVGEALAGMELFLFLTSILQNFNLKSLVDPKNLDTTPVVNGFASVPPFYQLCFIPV
In short: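 Human liver microsomes, using a substrate-specific metabolite approach. Test compound at 1 and 10 μM. Reference inhibitors: furafylline (1A2), sulfaphenazole (2C9), quinidine (2D6), ketoconazole (3A4). Specific metabolites quantified by UPLC-MS. Percent inhibition relative to incubation without inhibitor.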

[16] = tested on: Plasmodium falciparum; test: Antimalarial activity against Plasmodium falciparum Dd2 DDD498 mutant harbouring Pf-cytB assessed as inhibition of parasite growth incubated for […] by [3H]hypoxanthine incorporation assay based liquid scintillation counting method; type: functional, organism-based; in short: as §2
[17] = Intrinsic clearance in human liver microsomes at […] by LC-MS/MS analysis; type: ADME, Microsome
In short: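 Liver microsomes (human, mouse or rat) at 0.4 mg/mL protein, 37 °C, with an NADPH-regenerating system. Compound at 0.25 or 0.5 μM. Acetonitrile/diazepam quench, LC-MS quantitation. CLint from the first-order degradation rate constant.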

## CCc1cccc(CNC(=O)c2nc3cccc(COCc4ccc(C(=O)O)cc4)c3c(=O)[nH]2)c1
[1]
  Emax: 50%
[2]
  remaining at 2 h, 1000 ng/ml: 93.4%
[3]
  IC50: 24 nM
[4]
  inhibition in vivo at 50 mg/kg: 65%
[5]
  Activity: Non-Toxic
[6]
  hepatocyte CLint at 0.25 µM: 6 µL/min/1e6 cells
[7]
  IC50: 31 nM
[8]
  CC50 at 72 h: > 40000 nM
[9]
  IC50: 33 nM
[10]
  Papp A→B at 2 h, 20 µM: 35 ×10⁻⁶ cm/s
[11]
  IC50: 75 nM
[12]
  IC50: 60 nM
[13]
  IC50: 18 nM
[14]
  IC50: 20 nM
[15]
  inhibition at 10 µM: 55%
[16]
  IC50: 19 nM
[17]
  CLH: 35 uL/ml.millig

From ChEMBL document CHEMBL4828745, “Discovery and Structure-Activity Relationships of Quinazolinone-2-carboxamide Derivatives as Novel Orally Efficacious Antimalarials” (J Med Chem, 2021)
